From ChEMBL document CHEMBL1155452, “Oncocin (VDKPPYLPRPRPPRRIYNR-NH2): a novel antibacterial peptide optimized against gram-negative human pathogens” (J Med Chem, 2010) come the findings set out here.

In one data set the test system is SH-SY5Y. Kind of data set: Cytotoxicity against human SH-SY5Y cells at 600 ug/ml after 24 hrs by MTT assay. The format is cell-based. In outline:
(§1)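 HeLa (1.5 × 10^4/well, seeded overnight) or SH-SY5Y (2 × 10^4/well, differentiated 5 days with 10 μM trans-retinoic acid) in DMEM/Ham's F-12 with 5% or 15% FBS. Peptide added at 600 μg/mL for 24 h at 37 °C, 5% CO2. MTT 0.5 mg/mL for 4 h, then SDS/HCl for 16 h; A590 read against 650 nm. Normalized to PBS (100%); DMSO 12% as positive control.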
Background: Tetrazolium assays rely on reduction of a dye to a coloured formazan, in cell work by metabolically active cells.

In a further data set the test system is HeLa. Kind of data set: Cytotoxicity against human HeLa cells at 600 ug/ml after 24 hrs by MTT assay. The format is cell-based. A digest of the protocol: as §1
The next data set concerns Escherichia coli. Kind of data set: Antibacterial activity against Escherichia coli BL21 AI after 20 hrs by broth microdilution assay. Format: functional. In outline:
(§2)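 Nutrient-broth overnight cultures diluted in 1% TSB; E. coli BL21AI 7.5 × 10^5 cells/well, M. luteus ATCC 10240 2 × 10^6 cells/well. Peptides serially 2-fold diluted in 1% TSB from 128 to typically 0.5 μg/mL. Incubation at 37 °C; A595 read after 20 ± 2 h. MIC is the lowest concentration with absorbance not above medium only. Triplicate.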
Background: Broth dilution looks for growth in wells or tubes with falling amounts of substance.

The next data set has as its system Micrococcus luteus. Kind of data set: Antibacterial activity against Micrococcus luteus ATCC 10240 after 20 hrs by broth microdilution assay. Conditions: ATCC 10240, 20 h. The format is functional. In outline: as §2
A short description of data set [1]: Stability in 25% mouse serum assessed as half life at 75 ug/ml by MALDI-TOF-MS analysis. Format: ADME, cell-free. In outline: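 Peptide at 75 μg/mL final in pooled mouse serum (undiluted or 25% v:v aqueous), 37 °C. Triplicate aliquots taken at 0, 30, 60, 120 and 240 min and precipitated with 3% TCA on ice for 10 min. Supernatant neutralized with NaOH and analysed by RP-HPLC on C18 with TFA-containing gradient. Amounts expressed relative to 0 min; metabolites identified by MALDI-TOF-MS.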

For the compound `CC[C@H](C)[C@H](NC(=O)[C@H](Cc1ccc(O)cc1)NC(=O)[C@@H](NC(=O)[C@@H]1CCCN1C(=O)[C@H](CCCNC(=N)N)NC(=O)[C@H](CC(N)=O)NC(=O)[C@H](CC(N)=O)NC(=O)CN)C(C)C)C(=O)N1CCC[C@H]1C(=O)N[C@@H](CCC(N)=O)C(=O)N1CCC[C@H]1C(=O)N[C@@H](CCCNC(=N)N)C(=O)N1CCC[C@H]1C(=O)N1CCC[C@H]1C(=O)N[C@@H](Cc1cnc[nH]1)C(=O)N1CCC[C@H]1C(=O)N[C@@H](CCCNC(=N)N)C(=O)N[C@@H](CC(C)C)C(=O)O` [APIDAECIN], the Activity result with SH-SY5Y and in the data set with HeLa was “Non-toxic” in each case.
Broadly, the MIC is the smallest concentration in the dilution series that meets the test's criterion for growth inhibition. A high value points to weaker potency. Take H-VDKPPYLPRPRPPRRIYNRN-NH2: the MIC against Escherichia coli was determined as 16 µg/mL; against Micrococcus luteus, 128 µg/mL.
The half-life is the time in which the quantity being followed falls by half. Turning to H-VDKPPYLPRPRPPRRIYNR-OH, the half-life at 75 ug/ml in data set [1] is under 30 min. Besides, the MIC worked out at 32 µg/mL against Escherichia coli and 64 µg/mL in the data set on Micrococcus luteus.
